Assay results reported in PMC3046310 (Bioconjugate chemistry, 2010).
“Also recorded” adds a separate entry of the source.

Legend:
MC1R [1] = target: T1, MC1R (Mus musculus, UniProt Q01727); assay: In vitro cell binding assay; design: species or system murine; conditions: B16F10 cells
Outline: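 B16F10 cells were grown in high-glucose DMEM with 10% FBS and penicillin/streptomycin at 37 °C and 5% CO2. Cells (0.5 × 10^6) were resuspended in DMEM with 25 mM HEPES, 0.2% BSA and 0.3 mM 1,10-phenanthroline. They were incubated for 90 min at 37 °C with test compound (10^−12–10^−6 M) and ~40,000 cpm 125I-(Tyr2)-NDP. Cells were washed three times with ice-cold PBS and counted. IC50 was taken as the competitor concentration giving 50% inhibition of radioligand binding.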

MC1R [2] = target: T1, MC1R; conditions: previous studies; ref [19]; cited from earlier work
B16F10 tumors = assay: Small-animal PET imaging of mice bearing B16F10 tumors; type: in vivo, murine; conditions: for PET tumor delineation / image quality: B16F10 tumors, 1 and 2 h p.i.
Outline: (§1)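 Mice bearing B16F10 or A375M tumors received 110–130 μCi (4.07–4.81 MBq) 18F tracer via the tail vein. At 1 and 2 h p.i., mice under 2% isoflurane were placed prone for 5-min static small-animal PET scans, reconstructed by 2D OSEM without attenuation correction. ROIs drawn on decay-corrected coronal images were converted to %ID/g using a calibration constant, assuming 1 g/mL tissue density.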

A375M human melanoma = assay: Biodistribution in Foxn1 nude mice bearing A375M tumors; type: in vivo
B16F10 murine melanoma = assay: Biodistribution in C57BL/6 mice bearing B16F10 tumors; type: in vivo
Outline: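 Male C57BL/6 mice, 5–6 weeks old, were given 1 × 10^6 B16F10 cells in the right flank. At tumor diameter ~8 mm, 110–130 μCi (4.07–4.81 MBq) 18F tracer in PBS (0.01 M, pH 7.4) was injected i.v. into the tail vein. Mice (n=3) were killed by CO2 at 1, 2 and 4 h p.i. Tumor, blood and organs were weighed and γ-counted, giving %ID/g. Groups were compared by unpaired Student's t-test.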

A375M melanoma = assay: Small-animal PET imaging of mice bearing A375M tumors; type: in vivo, human
Outline: as §1

[3] = Foxn1 nude mice, A375M, 2 h p.i., i.v. 110-130 μCi, mean ± SD, n = 3
[4] = C57BL/6 mice, B16F10, 2 h p.i., i.v. 110-130 μCi, mean ± SD, n = 3

T1 sequence (Q01727 whole entry): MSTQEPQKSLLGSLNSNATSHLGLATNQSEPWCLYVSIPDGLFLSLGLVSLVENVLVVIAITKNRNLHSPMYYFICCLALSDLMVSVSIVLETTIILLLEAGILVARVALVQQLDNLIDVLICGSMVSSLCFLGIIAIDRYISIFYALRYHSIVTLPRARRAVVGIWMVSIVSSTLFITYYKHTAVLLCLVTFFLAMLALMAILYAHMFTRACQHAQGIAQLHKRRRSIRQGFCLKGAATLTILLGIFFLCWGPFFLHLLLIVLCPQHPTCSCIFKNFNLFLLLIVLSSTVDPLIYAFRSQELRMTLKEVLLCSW

With `CC(=O)N[C@H](CCCCNC(=O)C(C)F)C(=O)N[C@@H](CS)C(=O)N[C@@H](CS)C(=O)N[C@@H](CCC(=O)O)C(=O)N[C@@H](Cc1c[nH]cn1)C(=O)N[C@H](Cc1ccccc1)C(=O)N[C@@H](CCCNC(=N)N)C(=O)N[C@@H](Cc1c[nH]c2ccccc12)C(=O)N[C@@H](CS)C(=O)N[C@@H](CCCNC(=N)N)C(=O)N1CCC[C@H]1C(=O)N[C@H](C(N)=O)C(C)C` (some centres unmarked) [^19F-FP-RMSH-2] as the compound, how does the “receptor binding affinity” value (MC1R [1]) read?
Its value is “within low nM range”.

For “Ac-d,Lys-ReCCMSH(Arg^11) (sidechain bridge or staple) [RMSH-1]”, which “MC1R binding affinity of unconjugated RMSH isomers” value (MC1R [2]) is on record?
Its value is “high MC1R binding affinity in nanomolar (nM) range”.

Which results are given for `CC(=O)N[C@H](CCCCNC(=O)C(C)F)C(=O)N[C@@H](CS)C(=O)N[C@@H](CS)C(=O)N[C@@H](CCC(=O)O)C(=O)N[C@@H](Cc1c[nH]cn1)C(=O)N[C@H](Cc1ccccc1)C(=O)N[C@@H](CCCNC(=N)N)C(=O)N[C@@H](Cc1c[nH]c2ccccc12)C(=O)N[C@@H](CS)C(=O)N[C@@H](CCCNC(=N)N)C(=O)N1CCC[C@H]1C(=O)N[C@H](C(N)=O)C(C)C` (some centres unmarked) [^18F-FP-RMSH-2]?
PET tumor uptake compared with ^18F-FP-RMSH-1 (B16F10 tumors; B16F10, 1 and 2 h, ROI quantification, P < 0.01): much lower tumor uptake; PET liver and kidney uptake (B16F10 tumors; B16F10, 1 and 2 h p.i.): moderate to high uptake in liver and kidney; PET kidney uptake compared with ^18F-FP-RMSH-1 (B16F10 tumors; B16F10, 1 and 2 h p.i., ROI quantification, n = 3, P < 0.01): much higher uptake in kidney; PET tumor delineation / image quality (B16F10 tumors): much less prominent tumor uptake; liver and lung uptake compared with ^18F-FB-RMSH-2, A375M (A375M human melanoma; "in both models" (P < 0.05), A375M model): lower; liver and kidney uptake compared with ^18F-FP-RMSH-1, A375M (A375M human melanoma; A375M model, P < 0.05): higher uptake in liver and kidney; Blood uptake (A375M human melanoma; [3]): 0.20 ± 0.09 %ID/g; Bone uptake (A375M human melanoma; [3]): 0.25 ± 0.12 %ID/g; Brain uptake (A375M human melanoma; [3]): 0.04 ± 0.01 %ID/g; Heart uptake (A375M human melanoma; [3]): 0.18 ± 0.07 %ID/g; Intestine uptake (A375M human melanoma; [3]): 0.17 ± 0.00 %ID/g; Liver uptake (A375M human melanoma; [3]): 1.66 ± 0.08 %ID/g; Lung uptake (A375M human melanoma; [3]): 0.47 ± 0.21 %ID/g; Muscle uptake (A375M human melanoma; [3]): 0.10 ± 0.02 %ID/g; Pancreas uptake (A375M human melanoma; [3]): 0.09 ± 0.01 %ID/g; Spleen uptake (A375M human melanoma; [3]): 0.27 ± 0.03 %ID/g; Stomach uptake (A375M human melanoma; [3]): 0.52 ± 0.50 %ID/g; Tumor / Blood uptake ratio (A375M human melanoma; [3]): 2.90 ± 0.04; Tumor / Muscle uptake ratio (A375M human melanoma; [3]): 6.40 ± 2.66; liver and lung uptake compared with ^18F-FB-RMSH-2, B16F10 (B16F10 murine melanoma; "in both models" (P < 0.05), B16F10 model): lower; Blood uptake (B16F10 murine melanoma; [4]): 0.31 ± 0.11 %ID/g; Bone uptake (B16F10 murine melanoma; [4]): 0.52 ± 0.08 %ID/g; Brain uptake (B16F10 murine melanoma; [4]): 0.04 ± 0.01 %ID/g; Heart uptake (B16F10 murine melanoma; [4]): 0.21 ± 0.06 %ID/g; Intestine uptake (B16F10 murine melanoma; [4]): 0.91 ± 0.33 %ID/g; Lung uptake (B16F10 murine melanoma; [4]): 0.64 ± 0.15 %ID/g; Muscle uptake (B16F10 murine melanoma; [4]): 0.20 ± 0.05 %ID/g; Pancreas uptake (B16F10 murine melanoma; [4]): 0.10 ± 0.03 %ID/g; Spleen uptake (B16F10 murine melanoma; [4]): 0.53 ± 0.03 %ID/g; Stomach uptake (B16F10 murine melanoma; [4]): 0.42 ± 0.14 %ID/g; Tumor / Blood uptake ratio (B16F10 murine melanoma; [4]): 2.74 ± 0.80; Tumor / Muscle uptake ratio (B16F10 murine melanoma; [4]): 3.98 ± 1.09; liver uptake compared with ^18F-FP-RMSH-1 (B16F10 murine melanoma; biodistribution, 2 h): higher uptake in liver

Which “PET liver and kidney uptake” value (B16F10 tumors; B16F10, 1 and 2 h p.i.) does the source give for `CC(=O)N[C@H](CCCCNC(=O)C(C)F)C(=O)N[C@@H](CS)C(=O)N[C@@H](CS)C(=O)N[C@@H](CCC(=O)O)C(=O)N[C@@H](Cc1c[nH]cn1)C(=O)N[C@H](Cc1ccccc1)C(=O)N[C@@H](CCCNC(=N)N)C(=O)N[C@@H](Cc1c[nH]c2ccccc12)C(=O)N[C@@H](CS)C(=O)N[C@@H](CCCNC(=N)N)C(=O)N1CCC[C@H]1C(=O)N[C@H](C(N)=O)C(C)C` (some centres unmarked) [^18F-FP-RMSH-1] here?
Its value is “moderate to high uptake in liver and kidney”.

What about the “PET tumor delineation / image quality” value (B16F10 tumors) of the same compound?
The value was “Improved quality of PET images; also recorded: clearly delineated over the background at 1 and 2 h p.i”.

What about the “A375M tumor uptake compared with B16F10 tumors” value (A375M human melanoma; 2 h p.i., P < 0.01) of the same compound?
The value was “significantly lower than in B16F10 tumors”.

And the Heart uptake (A375M human melanoma; [3])?
Its Heart uptake is 0.41 ± 0.19 %ID/g.

What about the Intestine uptake (A375M human melanoma; [3]) of the same compound?
The Intestine uptake was 0.40 ± 0.19 %ID/g.

And the Liver uptake (A375M human melanoma; [3])?
Its Liver uptake is 0.69 ± 0.21 %ID/g.

And the Pancreas uptake (A375M human melanoma; [3])?
Its Pancreas uptake is 0.78 ± 0.49 %ID/g.

And the “Muscle uptake” value (B16F10 murine melanoma; B16F10 model)?
Its value is “low uptake in muscle”.

What about the “blood clearance” value (B16F10 murine melanoma; B16F10 model) of the same compound?
The value was “rapid blood clearance”.

What about the “lung and liver uptake compared with ^18F-FB-RMSH-1” value (B16F10 murine melanoma; B16F10 model) of the same compound?
Its value is “much lower uptake in lung and liver”.

And the “tumor-to-blood and tumor-to-muscle ratios compared with ^18F-FB-RMSH-1” value (B16F10 murine melanoma; B16F10 model)?
The value was “Much higher tumor-to-blood and tumor-to-muscle ratios”.

And the “kidney uptake compared with ^18F-FB-RMSH-1” value (B16F10 murine melanoma; B16F10 tumor bearing mice, P < 0.05)?
The value was “lower kidney uptake”.

What about the “Tumor / Muscle uptake ratio” value (B16F10 murine melanoma; [4]) of the same compound?
Its value is 9.36 ± 3.98.

And the “PET tumor uptake and tumor-to-background ratio, A375M” value (A375M melanoma; 1 and 2 h, compared with B16F10 tumor bearing mice)?
The value was “much lower tumor uptake and poor tumor-to-background ratio”.

And the “PET kidney activity accumulation, A375M” value (A375M melanoma; 1 and 2 h p.i.)?
The value was “high activity accumulation in kidneys”.

And the “PET visibility of A375M tumor” value (A375M melanoma; 1 and 2 h p.i.)?
The value was “barely discernable; also recorded: barely noticeable”.

For `CC(=O)N[C@H](CCCCNC(=O)C(C)F)C(=O)N[C@@H](CS)C(=O)N[C@@H](CS)C(=O)N[C@@H](CCC(=O)O)C(=O)N[C@@H](Cc1c[nH]cn1)C(=O)N[C@H](Cc1ccccc1)C(=O)N[C@@H](CCCNC(=N)N)C(=O)N[C@@H](Cc1c[nH]c2ccccc12)C(=O)N[C@@H](CS)C(=O)N[C@@H](CCCNC(=N)N)C(=O)N1CCC[C@H]1C(=O)N[C@H](C(N)=O)C(C)C` (some centres unmarked) [^19F-FP-RMSH-1], which “receptor binding affinity” value (MC1R [1]) is on record?
The value was “within low nM range”.

Which “MC1R binding affinity of unconjugated RMSH isomers” value (MC1R [2]) does the source give for “Ac-d,Lys-ReCCMSH(Arg^11) (sidechain bridge or staple) [RMSH-2]” here?
Its value is “high MC1R binding affinity in nanomolar (nM) range”.
